Assay outcomes: PubChem, Sanford-Burnham Center for Chemical Genomics
Most compounds without a hit are left out; they make up all but 1.7% or so of the library.
STEP block: STEP phosphatase inhibitors, primary screen, biochemical, fluorescence intensity, uHTS; Tyrosine-protein phosphatase non-receptor type 5 (Homo sapiens), P54829; recombinant STEP, OMFP fluorogenic substrate; inhibition, % at 20 µM; actives 0.25% (n = 360,000); AID 588621, 2011;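 active = inhibition at 20 µM, scaled per plate between control wells, above about 37%, limit read from the data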;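 note: 0% = DMSO with enzyme and substrate and 100% = substrate only without enzyme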
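Also added – OMFP at 25 µM · Test system – STEP tyrosine phosphatase · Technique – FITC-channel fluorescence of OMFP product · Schedule – 20 min at room temperature, dark · Evaluation – control-normalized % inhibition with plate pattern correction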
DNMT1 inh: human DNMT1 methyltransferase inhibitors, primary screen, biochemical, molecular beacon, fluorescence, HinP1I cleavage, uHTS; DNA (cytosine-5)-methyltransferase 1 (Homo sapiens), P26358; inhibition (reported as % activation of signal), % at 10 µM; actives 0.83% (n = 360,000); AID 588458, 2011; in the data active = inhibition above about 50%
SUMO1-SIM PPI: modulators of SUMO1 protein-protein interactions, primary screen, biochemical, uHTS; actives 0.33% (n = 360,000); inhibition, % at 20 µM; SUMO1 binding to a labelled peptide, TR-FRET, 1 h; Small ubiquitin-related modifier 1 (Homo sapiens), P63165; in the data active = inhibition above about 37%
Target sequence (P63165 whole entry, looked up): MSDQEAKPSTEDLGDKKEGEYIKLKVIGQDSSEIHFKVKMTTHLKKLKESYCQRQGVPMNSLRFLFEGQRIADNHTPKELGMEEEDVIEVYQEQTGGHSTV
Scp1 inh: Scp-1 phosphatase inhibitors, primary screen, biochemical, colorimetric, uHTS. Carboxy-terminal domain RNA polymerase II polypeptide A small phosphatase 1 (Homo …. Recombinant Scp1, phosphopeptide, malachite green phosphate absorbance. inhibition, % at 20 µM. actives 0.88% (n = 340,000). AID 493091, 2011;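 active = inhibition above about 50% at 20 µM, limit read from the data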;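 note: plate controls were DMSO wells with enzyme for no effect and wells lacking enzyme for full effect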
Target sequence (Q9GZU7 76-261 limits assumed): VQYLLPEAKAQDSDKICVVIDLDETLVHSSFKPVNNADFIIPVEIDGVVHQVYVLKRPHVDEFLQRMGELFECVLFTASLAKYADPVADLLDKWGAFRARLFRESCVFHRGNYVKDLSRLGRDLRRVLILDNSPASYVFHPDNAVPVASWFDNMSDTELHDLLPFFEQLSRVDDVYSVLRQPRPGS
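Test system: SCP-1 phosphatase catalytic domain, residues 76-261; measured by: colorimetric phosphate reagent with accelerator and stabiliser, absorbance at 630 nm; timing: enzyme reaction 45 min at room temperature, colour 5 min, stabilisation 30 min; also added: Phosphorylated 17-residue peptide substrate; compound dosing: one concentration, 20 µM, with 1.0% DMSO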
LMPTP inh: LMPTP phosphatase inhibitors, primary screen, biochemical, fluorescence intensity, uHTS. Low molecular weight phosphotyrosine protein phosphatase (Homo sapiens), P24666. recombinant LMPTP-A, OMFP fluorogenic substrate. inhibition, % at 20 µM. actives 0.22% (n = 360,000);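 active = compounds that cut the enzyme signal by at least half of the control window in the single-dose screen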;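 note: plate controls were DMSO wells with enzyme plus substrate for no effect and substrate without enzyme for full effect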
Target sequence (P24666 whole entry, looked up): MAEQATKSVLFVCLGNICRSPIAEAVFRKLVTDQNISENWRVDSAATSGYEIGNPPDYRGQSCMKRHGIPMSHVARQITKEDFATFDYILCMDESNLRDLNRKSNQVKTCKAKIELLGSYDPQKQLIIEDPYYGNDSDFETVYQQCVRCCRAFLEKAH
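Test system: LMPTP-A phosphatase enzyme. Amount: LMPTP-A at 0.625 nM final in the reaction. Reagent: OMFP substrate, 400 µM final. Times: 50 min at room temperature. Signal: endpoint fluorescence intensity from OMFP dephosphorylation. Read-out basis: % inhibition. Benchmarks: no-enzyme and uninhibited controls.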
Beacon interf DR: spectral interference with molecular beacon fluorescence, dose response, artefact control for DNMT1 inhibitor project, biochemical, fluorescent molecular beacon. shares compounds with DNMT1 inh. spectral interference counter-screen. IC50, µM. 200 tested, under 10 active; call rule not given here
DNMT1 inh conf: DNMT1 methyltransferase inhibitor retest, confirmation, biochemical, molecular beacon, fluorescence, single concentration | shares compounds with DNMT1 inh | DNMT1 molecular beacon HinP1I cleavage | inhibition, % at 10 µM | actives 8% (n = 2,300) | AID 602385, 2012;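 active = average inhibition of at least 30% in the single-concentration confirmation test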
DNMT1 interf: beacon fluorescence artifact counter-screen; DNMT1 molecular beacon spectral interference counterscreen, fluorescence 485/520; actives 1% (n = 2,300); shares compounds with DNMT1 inh; activation (fluorescence interference), % at 10 µM; AID 602387;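 active = activation of at least 30% at 10 µM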;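 note: DNMT1 catalytic domain with a HinP1I cleavage step and a FAM/dabcyl DNA beacon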
* = called active by the depositor; . = not tested or not shown.

SMILES	STEP block	DNMT1 inh	SUMO1-SIM PPI	Scp1 inh	LMPTP inh	DNMT1 inh conf	DNMT1 interf	others
O=C(O)CCc1ccc(S(=O)(=O)Nc2cc(C(F)(F)F)ccc2N2CCCC2)cc1	3.0	52.8*	10.8	30.3	4.1	75.8*	-2.2	Beacon interf DR=>99
O=C1/C(=C\c2ccc(-c3ccccc3[N+](=O)[O-])o2)C(c2ccccc2)=NN1c1ccccc1	0.2	62.8*	20.5	-19.9	3.2	13.9	1.0
Cc1ccc(-n2cccc2/C=C2/C(=N)N3C(=NC2=O)SN=C3S(C)(=O)=O)cc1Cl	10.7	83.7*	13.2	38.4	12.2	37.1*	-3.0	Beacon interf DR=>99
CCOC(=O)Cc1c(-c2cccc(Cl)c2)nc2c3ccccc3ccn12	.	.	2.4	.	6.7	.	.
COc1ccc(S(=O)(=O)N(CC(=O)NCc2ccccn2)Cc2ccccc2)cc1	-3.1	0.7	4.9	-4.9	0.4	.	.
COC(=O)[C@@]12C[C@@H](CC(=O)N3CCSCC3)C(=O)N(CCc3ccc(OC)c(OC)c3)C1=CCC(C)(C)C2	.	.	3.0	.	-0.4	.	.
Cc1[nH]c2ccccc2c1/C=C/c1cc[n+](C)cc1	-3.5	7.7	-85.0	33.5	5.9	.	.
COc1ccc2c(c1OC)C(=O)N1N=C(c3ccc(-c4ccccc4)cc3)CC21 (centres undefined)	0.7	-1.0	-3.8	-8.1	3.6	.	.
C=C/C(C)=C/C[C@H]1C(=C)CCC2[C@](C)(C(=O)O)CCC[C@@]21C (some centres undefined)	-1.1	89.3*	13.8	12.2	1.6	1.9	-6.9
CCCc1cc(=O)n2nc(N3CCC(C(=O)N4CCN(c5cccc(OC)c5)CC4)CC3)sc2n1	-2.2	0.7	-3.1	-1.7	0.7	.	.
O=C(COC(=O)/C=C/c1ccc(Br)o1)Nc1ccc2[nH]c(=O)[nH]c2c1	21.0	82.2*	104.0*	.	47.2	14.5	1.6
CC(=O)NCc1ccc(S(=O)(=O)N2CCN(S(=O)(=O)c3ccc4ccccc4c3)CC2)cc1	0.6	40.6	1.4	5.0	1.9	.	.
O=C1CCCC2=C1C(c1ccc(Br)cc1)c1c([nH]c(=S)[nH]c1=O)N2 (centres undefined)	1.2	-2.8	13.2	0.4	17.5	.	.
CCCCc1ccc(S(=O)(=O)Nc2nnc(C)s2)cc1	3.1	-1.8	4.9	5.2	-1.2	.	.
O=c1cc(CCl)nc2sc3ccccc3n12	8.6	62.0*	7.2	46.5	14.2	3.1	-2.5
O=C(OC1CCOC1=O)c1ccc(Cl)c(S(=O)(=O)N2CCCCC2)c1 (centres undefined)	1.0	13.1	8.7	22.1	-1.1	.	.
CCCCN(C(=O)c1cccc(-n2cccc2)c1)c1c(N)n(Cc2ccccc2)c(=O)[nH]c1=O	6.8	92.5*	33.3	.	10.3	7.0	0.0
N=C1/C(=C/c2coc3ccccc3c2=O)C(=O)N=C2SC(c3ccco3)=NN12	-31.0	65.5*	-5.2	54.2*	34.6	15.7	-11.5	Beacon interf DR=>99
Cc1nc2sccn2c(=O)c1CCN1CCC(=C(c2ccc(F)cc2)c2ccc(F)cc2)CC1	-0.7	59.2*	1.7	-3.8	6.3	-0.9	1.2
Cc1cc2ccccc2cc1CN1CCOCC1	1.2	58.1*	-2.1	-5.2	-1.7	6.8	6.7
Cc1ccc(-c2nn(CC(=O)NCc3cc(-c4nn(C)c(=O)c5ccccc45)ccc3C)c(=O)c3ccccc23)cc1	6.8	57.3*	0.1	3.5	22.3	0.5	-4.8
